Compound activity as filed in PubChem BioAssay.
CDK5 inh: inhibitors of human CDK5/p35 kinase | Q00535+Q15078 | Recombinant CDK5/p35, ADP-Glo luminescence, 60 min | inhibition, % at 10 µM | 330,000 tested, 0.01% active | AID 488839;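 active = highest replicate inhibition of at least 50% and at least 75% of replicates reaching 50%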;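 also: plate controls were DMSO neutral control for no effect and GW8510 at 10 µM for full effect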
GSK3 alpha inh: blocks human GSK-3 alpha kinase; ADP-Glo luminescence, 60 min; inhibition, % at 10 µM; 320,000 tested, 0.1% active; AID 2650;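 active = more than half of replicates show inhibition above 20%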;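 also: GST-tagged GSK-3 alpha with peptide substrate and 25 µM ATP; 0% = DMSO neutral wells and 100% = GW8510 positive control wells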
SR-BI uptake up: activators of SR-BI mediated HDL lipid uptake | 320,000 tested, 0.096% active | CHO ldlA[mSR-BI] cells, DiI-HDL uptake fluorescence, 3 h; 100 = double the neutral-control signal | AID 504775 | activation, % at 12.5 µM;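 active = mean replicate activation of at least 60% and every replicate at or above 60%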;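 also: 0% = median plate neutral-control signal and 100% = twice that signal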
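Material – SR-BI-overexpressing, LDLR-lacking CHO cells · Medium – BSA-supplemented, HEPES-buffered Ham's F12, pH 7.4 · Doses – single concentration · Times – compound with DiI-HDL co-incubation, 3 h at 37 °C · Measured by – bottom-read fluorescence, 550/595 nm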
SR-BI HDL uptake: blocks mouse SR-BI lipid uptake from DiI-HDL. Q61009. ldlA[mSR-BI] CHO cells, DiI-HDL uptake fluorescence, 3 h. inhibition, % at 12.5 µM. 320,000 tested, 0.96% active;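 active = mean replicate inhibition of at least 70% and a set share of replicates each scoring 70 or more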;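 also: 0% = median of neutral control wells and 100% = median of positive control wells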
GSK3beta inhib: blocks human GSK3beta kinase activity | GST-GSK3beta kinase, ADP-Glo luminescence, 60 min; stronger effect = lower value | activity score (negative = inhibition), % at 10 µM | 300,000 tested, 0.038% active;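 active = more than half of replicate wells score below -50%, meaning over 50% inhibition versus plate controls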;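 also: 0% = median DMSO wells and -100% = median GW8510 positive control wells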
Target sequence (P49841 whole entry, looked up): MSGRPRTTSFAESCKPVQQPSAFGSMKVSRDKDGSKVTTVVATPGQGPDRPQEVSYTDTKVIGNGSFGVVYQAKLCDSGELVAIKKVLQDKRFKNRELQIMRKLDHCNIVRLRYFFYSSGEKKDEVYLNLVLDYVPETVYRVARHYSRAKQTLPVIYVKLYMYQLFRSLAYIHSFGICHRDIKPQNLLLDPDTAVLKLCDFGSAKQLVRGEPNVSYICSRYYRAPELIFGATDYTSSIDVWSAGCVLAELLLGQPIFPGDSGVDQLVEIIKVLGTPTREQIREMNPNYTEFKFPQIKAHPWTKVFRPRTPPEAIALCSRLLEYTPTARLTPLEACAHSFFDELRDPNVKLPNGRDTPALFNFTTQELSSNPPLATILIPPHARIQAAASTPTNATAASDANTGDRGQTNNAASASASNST
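Assay system: GST-tagged human GSK3beta kinase, cell-free; Input: 1.6 ng GSK3beta; Medium: Tris/MgCl2 kinase buffer; Timing: 60 min enzyme reaction, room temperature; Signal: ADP-Glo luminescence quantifying ADP generated by kinase; Evaluation: score relative to plate controls; Benchmarks: DMSO neutral wells and GW8510 at 20 µM as positive.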
Starred values were filed as active, the others as inactive; u = inconclusive; x = not tested or not shown. The list is not random: actives were taken first. Their share in the collection is about 1.1%.

SMILES | CDK5 inh | GSK3 alpha inh | SR-BI uptake up | SR-BI HDL uptake | GSK3beta inhib
O=C(N/N=C/c1cc([N+](=O)[O-])ccc1O)c1cccc2cc[nH]c12 | 0.9 | 5.5 | -143.9 | 143.9* | -1.5
COC(=O)c1cc(OC)c(OC)cc1NC(=O)c1cccc(C)c1 | 0.2 | x | -81.0 | 81.0* | 2.1
CNC(=O)c1ccc(-c2sc3nc(N4CCOCC4)c4c(c3c2N)CCCC4)o1 | 0.8 | 0.5 | -86.8 | 86.8* | 0.3
CCOC(=O)CSc1nc(N2CCOCC2)c2c(c1C#N)CC(C)(C)OC2 | -0.5 | -1.2 | 415.8* | -415.7 | 2.7
Cc1cccc(C(=O)NNC(=O)C23CC4CC(CC(C4)C2)C3)c1O | -0.8 | 1.6 | -100.5 | 100.5* | 4.0
CCOc1ccccc1C=NNC(=O)CCCCC(=O)NN=Cc1ccccc1OCC | 0.8 | x | -80.7 | 80.7* | x
CCOc1ccccc1Nc1nnc(SCC(=O)Nc2nc(-c3ccc(OC)cc3)cs2)s1 | -0.6 | 0.1 | -76.1 | 76.1* | -1.1
O=C1C=C(c2ccccc2)C(c2ccccc2)C1O (configuration not stated) | -1.1 | x | 21.5 | -21.5 | x
COCCCNC(=S)N1CCN(c2nc(C)nc3sc4c(c23)CCCC4)CC1 | -1.4 | -0.4 | -43.5 | 43.5 | 1.6
COc1ccc(C(=O)NCC(=O)OCc2ccc(Cl)cc2Cl)cc1OC | -0.4 | x | 7.8 | -7.8 | x
COc1cc(C(=O)NC2CCCCC2)ccc1OCc1ccc(Cl)cc1Cl | -0.1 | -0.1 | -76.3 | 76.3* | 0.0
CCOC(=O)CC(=O)NC1(Cc2ccc(O)cc2)CCCCC1 | -0.3 | 1.5 | x | x | 1.4
O=C(NCC(=O)N(c1cccc(F)c1)C(C(=O)NC1CCCC1)c1cccnc1)c1ccco1 (configuration not stated) | -0.6 | -2.6 | 19.6 | -19.6 | 4.0
O=C(Nc1ccc(-c2nc3ccccc3o2)cc1)c1ccc(N2CCOCC2)c([N+](=O)[O-])c1 | 0.5 | -2.9 | -81.2 | 81.2* | -27.0
COc1ccc(C)cc1N(C(=O)c1snc(C(N)=O)c1N)C(C(=O)NC1CCCCC1)c1ccc(C)o1 (configuration not stated) | 1.4 | x | 15.0 | -15.0 | -2.8
COc1ccc(NC(=O)c2cc3ccc(O)cc3o/c2=N\O)cc1 | 0.8 | -3.8 | -41.1 | 41.1 | -0.6
COCCNC(=S)Nc1ccccc1Cc1ccccc1 | -0.4 | -1.8 | -6.5 | 6.5 | 0.6
CCCCc1cc(=O)oc2cc(OCC(=O)NC3CCN(Cc4ccccc4)CC3)ccc12 | -0.6 | 0.7 | -21.0 | 21.0 | 2.6
O=C(CCSc1nc(-c2ccc3c(c2)OCO3)cc(C(F)(F)F)n1)NCc1ccccc1 | -0.8 | -2.5 | -75.2 | u | -0.8
COc1ccc(OCC(=O)N2CCN(c3nnc(-c4ccccc4)c4ccccc34)CC2)cc1 | 0.3 | -0.3 | -56.0 | 56.0 | 5.3
O=C(CSc1n[nH]c(=O)n1-c1ccc2c(c1)OCCO2)Nc1ccccc1 | -0.9 | 13.4 | 9.0 | -9.0 | 0.6
CC(=O)c1ccc(-c2ccc(C(=O)Nc3nc(-c4ccccn4)cs3)o2)cc1 | -0.9 | -8.0 | -81.2 | 81.2* | x
Cn1cc(C(=O)N/N=C/c2c(O)ccc3ccccc23)ccc1=O | 2.5 | -0.6 | -102.1 | 102.1* | -1.0
Cc1ccc(C(=O)NCC(=O)N2CCN(c3cccc(Cl)c3)CC2)s1 | 1.4 | -0.9 | -38.1 | 38.1 | x
CCn1c(=O)c2cc(C(=O)NCCN3CCOCC3)sc2c2ccccc21 | 0.8 | -0.4 | -87.9 | 87.9* | -6.1
CC(=NNC(=O)c1ccncc1)c1ccc2ccccc2c1O | -0.8 | x | -127.1 | 127.1* | x
CCCNC(=S)N1CCN(c2nc(C)nc3sc4c(c23)CCCC4)CC1 | 1.6 | -2.1 | -72.6 | 72.6* | 2.4
Cc1ccc(C)c(OC(=O)c2cccnc2Cl)c1C | -4.9 | -1.1 | 317.0* | -317.0 | 1.0
COC(=O)c1c(-c2ccc(N(C)C)cc2)sc2ccc(OC)cc12 | -2.5 | -1.6 | -78.9 | 78.9* | x
O=[N+]([O-])c1c(O)c(Cl)cc(Cl)c1Cl (tested in a mixture with another compound) | 0.5 | x | 27.6 | -27.6 | x
